Activity calls are given as the source filed them. The calls are words filed in the database; no cut-off is given here.
Tests used:
HeLa = experiment: Antiproliferative activity against human HeLa cells assessed as reduction in cell viability after 48 hrs by MTT assay; type: functional, cell-based
Outline: (§1)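 MTT assay. HeLa and U87 cells were grown in DMEM + 10% FBS, and MCF-7 cells in RPMI + 10% FBS. Cells were seeded at 4 × 10³/well, grown 24 h, then exposed to 0.001–100 μM for 48 h. 0.1% DMSO was the negative control and 1 μM PAO the positive control. Quadruplicate wells, ≥2 repeats.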

MCF7 = experiment: Antiproliferative activity against human MCF7 cells assessed as reduction in cell viability after 48 hrs by MTT assay; type: functional, cell-based; conditions: MCF7, 48 h; outline: as §1
NHDF = experiment: Cytotoxicity against human NHDF cells assessed as cell growth after 48 hrs by MTT assay; type: cell-based
Outline: (§2)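 Normal fibroblasts (NHDF, NHLF) were grown in FGM-2 medium at 37 °C, 5% CO2, seeded at 4 × 10³/well and grown 24 h. Controls were 0.1% DMSO and 1 μM PAO. Quadruplicate wells, repeated at least twice.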

[1] = Antiproliferative activity against human GBM 031810 cells assessed as reduction in cell viability after 48 hrs by MTT assay; type: functional; conditions: GBM 031810, 48 h
Outline: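 Patient-derived glioblastoma neurosphere culture GBM 031810, kept in Neurobasal medium with B27, Glutamax, FGF-2 (20 ng/ml), EGF (20 ng/ml) and heparin; growth factors renewed twice weekly. GI50 is the average ± SD of three determinations.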

U-87MG ATCC [2] = experiment: Redifferentiation of human U87 cells assessed as nonmalignant state resembling reactive astrocyte/phenotype at 7 uM after 3 days; type: functional, cell-based; conditions: in the assay text read “33 days” for “3 days”
Outline: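 U87 cells were plated at 5 × 10⁴/well in DMEM/10% FBS. Next day they were re-fed and dosed at final concentrations between 15 and 5 μM, with medium not replaced afterwards. Morphology was followed for several weeks (33-day treatment shown at 7 μM) against untreated cells.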

[3] = Cytotoxicity against human NHLF cells assessed as cell growth after 48 hrs by MTT assay; type: cell-based; outline: as §2
[4] = Antiproliferative activity against human U373 cells assessed as global growth ratio measured as cell growth at 25 uM after 24 hrs by Quantitative videomicroscopy relative to untreated control; type: functional, U-373MG ATCC; conditions: in the assay text read “after 72 hrs” for “after 24 hrs”
Outline: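 U373 cells were grown in RPMI + 10% heat-inactivated FBS and followed by computer-assisted phase-contrast videomicroscopy with 25 μM compound. The global growth ratio is the mean cell count per image at 24, 48 or 72 h divided by the count at 0 h, then normalised to the same ratio in the untreated control.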

A549 = experiment: Antiproliferative activity against human A549 cells assessed as reduction in cell viability up to 100 uM after 48 hrs by MTT assay; type: functional, cell-based
Outline: (§3)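 Cells (U87 in DMEM, A549 in RPMI with 10% heat-inactivated FBS) were seeded at 4 × 10³/well, grown 24 h, then exposed to 0.001–100 μM compound (DMSO stocks) for 48 h at 37 °C, 5% CO₂. Quadruplicates, repeated at least twice; 0.1% DMSO negative control, 1 μM PAO positive control.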

U-87MG ATCC [5] = experiment: Antiproliferative activity against human U87 cells assessed as reduction in cell viability up to 100 uM after 48 hrs by MTT assay; type: functional, cell-based; outline: as §3
[6] = Antiproliferative activity against human U87 cells assessed as reduction in cell viability after 48 hrs by MTT assay; type: functional, U-87MG ATCC; conditions: U-87 MG; outline: as §1

For `COc1ccc(-c2[nH]c3ccccc3c2C(C(=O)NO)c2ccccc2)cc1` (centres undefined), the IC50 (HeLa) was > 50 µM and the IC50 (MCF7) was > 50 µM.

`O=C(NO)C(c1ccc(Cl)c(Cl)c1)c1c(-c2ccc3ccccc3c2)[nH]c2ccccc12` (centres undefined) showed an IC50 (HeLa) of 31.7 µM and an IC50 (MCF7) of 12.2 µM.

`Cc1ccc(C(C(=O)NO)c2c(-c3ccc4ccccc4c3)[nH]c3ccccc23)cc1` (centres undefined) gave an IC50 (HeLa) of 6.3 µM and an IC50 (MCF7) of 4.9 µM.

`O=C(NO)C(c1ccccc1Cl)c1c(-c2ccc3ccccc3c2)[nH]c2ccccc12` (centres undefined) gave an IC50 (HeLa) of 31 µM and an IC50 (MCF7) of 4.9 µM.

For `CCCCn1c(-c2ccc3ccccc3c2)c(C(C(=O)NO)c2ccc(C(C)C)cc2)c2ccccc21` (centres undefined), the IC50 (HeLa) was 6.6 µM and the IC50 (MCF7) was 7.7 µM.

With `O=C(NO)C(c1ccccc1)c1c(-c2ccc3ccccc3c2)[nH]c2ccccc12` (centres undefined) the Activity (NHDF) was “Non-toxic”, the GI50 [1] was 0.8 µM and the Activity (U-87MG ATCC [2]) was “Active”. The Activity [3] was “Non-toxic”, the IC50 (HeLa) was 3.6 µM and the Activity [4] was 30%. For the same compound, the IC50 (MCF7) was 3.4 µM.

In the case of `N#CC(c1ccccc1)c1c(-c2ccc3ccccc3c2)[nH]c2ccccc12` (centres undefined), the IC50 (HeLa) is reported as 17.4 µM and the IC50 (MCF7) is reported as 20.6 µM.

In the case of `Cn1c(-c2ccc3ccccc3c2)c(C(C(=O)NO)c2cccc(F)c2)c2ccccc21` (centres undefined), the IC50 (HeLa) is reported as 36.8 µM and the IC50 (MCF7) is reported as 25.7 µM.

`O=C(NO)C(c1cccc(F)c1)c1c(-c2ccc3ccccc3c2)[nH]c2ccccc12` (centres undefined) gave an IC50 (HeLa) of 32.9 µM and an IC50 (MCF7) of 20.4 µM.

For `O=C(NO)C(c1ccccc1)c1c(-c2ccc3ccccc3c2)n(Cc2ccccc2)c2ccccc12` (centres undefined), the IC50 (HeLa) was 5.4 µM and the IC50 (MCF7) was 5.5 µM.

`Cc1ccc(C(C(=O)NO)c2c(-c3ccc4ccccc4c3)[nH]c3ccccc23)cc1C` (centres undefined) showed an IC50 (HeLa) of 2.7 µM and an IC50 (MCF7) of 2.5 µM.

Work on `Cn1c(-c2ccc3ccccc3c2)c(C(C(=O)NO)c2ccccc2)c2ccccc21` (centres undefined) yielded an IC50 (HeLa) of 19.7 µM and an IC50 (MCF7) of 10 µM.

In the case of `CC(=O)O[C@H]1C(=O)[C@@]2(C)[C@H]([C@H](OC(=O)c3ccccc3)[C@]3(O)C[C@H](OC(=O)[C@H](O)[C@@H](NC(=O)c4ccccc4)c4ccccc4)C(C)=C1C3(C)C)[C@]1(OC(C)=O)CO[C@@H]1C[C@@H]2O`, the Activity (A549) is reported as “inactive” and the Activity (U-87MG ATCC [5]) is reported as “inactive”.

`CCN(CC)c1ccc(C(C(=O)NO)c2c(-c3ccc4ccccc4c3)[nH]c3ccccc23)cc1` (centres undefined) gave an IC50 (HeLa) of 4.1 µM and an IC50 (MCF7) of 7.9 µM.

In the case of `CN(C)c1ccc(C(C(=O)NO)c2c(-c3ccc4ccccc4c3)[nH]c3ccccc23)cc1` (centres undefined), the Activity (NHDF) is reported as “Non-toxic”, the GI50 [1] is reported as 5.6 µM and the Activity [3] is reported as “Non-toxic”. It also gave an IC50 (HeLa) of 0.6 µM and an IC50 (MCF7) of 1.1 µM.

With `O=C(NO)C(c1ccccc1)c1c(-c2ccccc2[N+](=O)[O-])[nH]c2ccccc12` (centres undefined) the IC50 (HeLa) was > 50 µM and the IC50 (MCF7) was > 50 µM.

`O=C(NO)C(c1ccccc1Br)c1c(-c2ccc3ccccc3c2)[nH]c2ccccc12` (centres undefined) showed an IC50 (HeLa) of 13 µM and an IC50 (MCF7) of 2.7 µM.

In the case of `COc1cc([C@@H]2c3cc4c(cc3[C@H](O)[C@H]3COC(=O)[C@H]23)OCO4)cc(OC)c1OC`, the Activity (A549) is reported as “inactive” and the Activity (U-87MG ATCC [5]) is reported as “inactive”.

In the case of `Cn1nnc2c(C(N)=O)ncn2c1=O` [TEMOZOLOMIDE], the GI50 [1] is reported as > 1000 µM.

For `COc1ccc2[nH]c(-c3ccc4ccccc4c3)c(C(C(=O)NO)c3ccccc3)c2c1` (centres undefined), the IC50 (HeLa) was > 50 µM and the IC50 (MCF7) was > 50 µM.

For `CCC(C)n1c(-c2ccc3ccccc3c2)c(C(C(=O)NO)c2ccccc2)c2ccccc21` (centres undefined), the IC50 (HeLa) was 9.8 µM and the IC50 (MCF7) was 9.3 µM.

Work on `Cc1cccc(C(C(=O)NO)c2c(-c3ccc4ccccc4c3)[nH]c3ccccc23)c1` (centres undefined) yielded an IC50 (HeLa) of 6.9 µM and an IC50 (MCF7) of 7.4 µM.

In the case of `NC(=O)C(c1ccccc1)c1c(-c2ccc3ccccc3c2)[nH]c2ccccc12` (centres undefined), the IC50 (HeLa) is reported as 9.3 µM and the IC50 (MCF7) is reported as 11.6 µM.

Compound `CCCCn1c(-c2ccc3ccccc3c2)c(C(C(=O)NO)c2ccccc2)c2ccccc21` (centres undefined) has an IC50 (HeLa) of 5.6 µM and an IC50 (MCF7) of 7.8 µM.

Compound `O=C(NO)C(c1ccccc1)c1c(-c2cccc3ccccc23)[nH]c2ccccc12` (centres undefined) has an IC50 (HeLa) of 25.7 µM and an IC50 (MCF7) of 32 µM.

Compound `COc1ccc(C(C(=O)NO)c2c(-c3ccc4ccccc4c3)[nH]c3ccccc23)cc1OC` (centres undefined) has an IC50 (HeLa) of 26.9 µM and an IC50 (MCF7) of 2.4 µM.

Work on `CC(C)c1ccc(C(C(=O)NO)c2c(-c3ccc4ccccc4c3)[nH]c3ccccc23)cc1` (centres undefined) yielded a GI50 [6] of 5 µM, a GI50 [1] of 3.4 µM and an IC50 (HeLa) of 0.68 µM. It also gave an IC50 (MCF7) of 1.4 µM.

In the case of `O=C(NO)C(c1ccc(OC(F)(F)F)cc1)c1c(-c2ccc3ccccc3c2)[nH]c2ccccc12` (centres undefined), the IC50 (HeLa) is reported as 27.4 µM and the IC50 (MCF7) is reported as 10.2 µM.

For `Cc1ccc2[nH]c(-c3ccc4ccccc4c3)c(C(C(=O)NO)c3ccccc3)c2c1` (centres undefined), the IC50 (HeLa) was > 50 µM and the IC50 (MCF7) was > 50 µM.

With `Cc1[nH]c2ccccc2c1C(C(=O)NO)c1ccccc1` (centres undefined) the IC50 (HeLa) was > 50 µM and the IC50 (MCF7) was > 50 µM.

`O=C(NO)C(c1ccccc1)c1c(-c2ccccc2)[nH]c2ccccc12` (centres undefined) gave an IC50 (HeLa) of 23 µM and an IC50 (MCF7) of 31 µM.

Compound `O=C(NO)C(c1ccc(F)cc1)c1c(-c2ccc3ccccc3c2)[nH]c2ccccc12` (centres undefined) has an IC50 (HeLa) of 18.2 µM and an IC50 (MCF7) of 6.3 µM.

In the case of `CCOc1ccc(C(C(=O)NO)c2c(-c3ccc4ccccc4c3)[nH]c3ccccc23)cc1` (centres undefined), the IC50 (HeLa) is reported as 17.3 µM and the IC50 (MCF7) is reported as 8.5 µM.

`Cn1c(-c2ccc3ccccc3c2)c(C(C(=O)NO)c2ccccc2Br)c2ccccc21` (centres undefined) gave an IC50 (HeLa) of 24 µM and an IC50 (MCF7) of 11.2 µM.

With `O=C(NO)C(c1ccc([N+](=O)[O-])cc1)c1c(-c2ccccc2)[nH]c2ccccc12` (centres undefined) the IC50 (HeLa) was > 50 µM and the IC50 (MCF7) was > 50 µM.

Source: ChEMBL document CHEMBL3414478, “Activity of 2-aryl-2-(3-indolyl)acetohydroxamates against drug-resistant cancer cells” (J Med Chem, 2015)
